# Assay results as given in ChEMBL document CHEMBL3758165, “In vitro interactions between anidulafungin and nonsteroidal anti-inflammatory drugs on biofilms of Candida spp” (2016).
# Assays:
# Assay type in all cases: functional
# [1] = system: Meyerozyma guilliermondii; test: Antibiofilm activity against Candida guilliermondii a410 after 48 hrs by XTT reduction assay relative to control; parameters: scale not given: the % may be the effect or the level left
# Method in brief: (§1)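 Biofilms grown on autoclaved PVC disks: 1·10^6 cfu ml-1 cells, adhesion 1.5 h at 37 °C shaking 100 rpm, PBS wash, then 48 h at 37 °C in RPMI 1640 (MOPS, pH 7). Metabolic activity read by XTT–menadione reduction, 2 h at 37 °C, supernatant formazan at 490 nm, relative to drug-free control; triplicate on different days.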
# [2] = system: Candida albicans; test: Antibiofilm activity against Candida albicans ATCC 10231 after 48 hrs by XTT reduction assay relative to control; parameters: scale not given: the % may be the effect or the level left; method in brief: as §1
# [3] = system: Candida albicans; test: Antibiofilm activity against Candida albicans ATCC 90028 after 48 hrs by XTT reduction assay relative to control; parameters: scale not given: the % may be the effect or the level left; method in brief: as §1
# [4] = system: Candida albicans; test: Antibiofilm activity against Candida albicans ATCC 24433 after 48 hrs by XTT reduction assay relative to control; parameters: scale not given: the % may be the effect or the level left; method in brief: as §1
# [5] = system: Nakaseomyces glabratus; test: Antibiofilm activity against Candida glabrata ATCC 15126 after 48 hrs by XTT reduction assay relative to control; parameters: scale not given: the % may be the effect or the level left; method in brief: as §1
# [6] = system: Nakaseomyces glabratus; test: Antibiofilm activity against Candida glabrata 18a10 after 48 hrs by XTT reduction assay relative to control; parameters: scale not given: the % may be the effect or the level left; method in brief: as §1
# [7] = system: Meyerozyma guilliermondii; test: Antibiofilm activity against Candida guilliermondii a83 after 48 hrs by XTT reduction assay relative to control; parameters: scale not given: the % may be the effect or the level left
# [8] = system: Candida albicans; test: Antibiofilm activity against Candida albicans ATCC 90028 by two dimensional checkerboard dilution method in presence of aspirin
# Method in brief: (§2)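 Preformed 48 h disk biofilms (RPMI 1640, MOPS pH 7, 37 °C), PBS-washed, exposed 24 h at 37 °C on rocker to two-dimensional checkerboard of anidulafungin plus NSAID in RPMI; NSAID final 0.1 µM to 100 mM. XTT reduction at 490 nm; SMIC = combination giving 50% metabolic reduction versus drug-free control; FIC index calculated; triplicate on different days.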
# [9] = system: Candida albicans; test: Antibiofilm activity against Candida albicans ATCC 24433 by two dimensional checkerboard dilution method in presence of aspirin; method in brief: as §2
# [10] = system: Nakaseomyces glabratus; test: Antibiofilm activity against Candida glabrata ATCC 15126 by two dimensional checkerboard dilution method in presence of aspirin; method in brief: as §2
# [11] = system: Nakaseomyces glabratus; test: Antibiofilm activity against Candida glabrata 18a10 by two dimensional checkerboard dilution method in presence of aspirin; method in brief: as §2
# [12] = system: Meyerozyma guilliermondii; test: Antibiofilm activity against Candida guilliermondii ATCC 6260 by two dimensional checkerboard dilution method in presence of aspirin; method in brief: as §2
# [13] = system: Meyerozyma guilliermondii; test: Antibiofilm activity against Candida guilliermondii a83 by two dimensional checkerboard dilution method in presence of aspirin
# Method in brief: (§3)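 Biofilms were grown on PVC disks from 2 ml of a 1·10^6 cfu/ml cell suspension. Adhesion ran 1.5 h at 37 °C with shaking at 100 rpm. Disks were PBS-washed, then matured 48 h at 37 °C in RPMI 1640 (MOPS, pH 7). Biofilms were washed again and given 24 h at 37 °C of anidulafungin/NSAID checkerboard combinations (NSAID final 0.1 µM–100 mM). Read-out was XTT-menadione (2 h, 37 °C, 490 nm). SMIC was defined as 50% reduction versus drug-free control, from which FICI was calculated. Triplicates were run on different days.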
# [14] = system: Candida albicans; test: Antibiofilm activity against Candida albicans ATCC 90028 assessed as fractional inhibitory concentration by two dimensional checkerboard dilution method in presence of aspirin; method in brief: as §2
# [15] = system: Candida albicans; test: Antibiofilm activity against Candida albicans ATCC 24433 assessed as fractional inhibitory concentration by two dimensional checkerboard dilution method in presence of aspirin; method in brief: as §2
# [16] = system: Candida albicans; test: Antibiofilm activity against Candida albicans 17a18 assessed as fractional inhibitory concentration by two dimensional checkerboard dilution method in presence of aspirin; method in brief: as §2
# [17] = system: Nakaseomyces glabratus; test: Antibiofilm activity against Candida glabrata ATCC 15126 assessed as fractional inhibitory concentration by two dimensional checkerboard dilution method in presence of aspirin; method in brief: as §2
# [18] = system: Meyerozyma guilliermondii; test: Antibiofilm activity against Candida guilliermondii a410 assessed as fractional inhibitory concentration by two dimensional checkerboard dilution method in presence of aspirin; method in brief: as §3
# [19] = system: Candida albicans; test: Antibiofilm activity against Candida albicans ATCC 24433 assessed as fractional inhibitory concentration by two dimensional checkerboard dilution method in presence of diclofenac; method in brief: as §2
# [20] = system: Candida albicans; test: Antibiofilm activity against Candida albicans 17a18 assessed as fractional inhibitory concentration by two dimensional checkerboard dilution method in presence of diclofenac; method in brief: as §2
# [21] = system: Nakaseomyces glabratus; test: Antibiofilm activity against Candida glabrata ATCC 15126 by two dimensional checkerboard dilution method in presence of diclofenac; method in brief: as §2
# [22] = system: Nakaseomyces glabratus; test: Antibiofilm activity against Candida glabrata ATCC 15126 assessed as fractional inhibitory concentration by two dimensional checkerboard dilution method in presence of diclofenac; method in brief: as §2
# [23] = system: Nakaseomyces glabratus; test: Antibiofilm activity against Candida glabrata 18a10 by two dimensional checkerboard dilution method in presence of diclofenac; method in brief: as §2
# [24] = system: Nakaseomyces glabratus; test: Antibiofilm activity against Candida glabrata 18a10 assessed as fractional inhibitory concentration by two dimensional checkerboard dilution method in presence of diclofenac; method in brief: as §2
# [25] = system: Meyerozyma guilliermondii; test: Antibiofilm activity against Candida guilliermondii a83 by two dimensional checkerboard dilution method in presence of diclofenac; method in brief: as §3
# [26] = system: Meyerozyma guilliermondii; test: Antibiofilm activity against Candida guilliermondii a83 assessed as fractional inhibitory concentration by two dimensional checkerboard dilution method in presence of diclofenac; method in brief: as §3
# [27] = system: Candida albicans; test: Antibiofilm activity against Candida albicans ATCC 10231 by two dimensional checkerboard dilution method in presence of ibuprofen; method in brief: as §2
# [28] = system: Candida albicans; test: Antibiofilm activity against Candida albicans ATCC 90028 by two dimensional checkerboard dilution method in presence of ibuprofen; method in brief: as §2
# [29] = system: Candida albicans; test: Antibiofilm activity against Candida albicans 17a18 assessed as fractional inhibitory concentration by two dimensional checkerboard dilution method in presence of ibuprofen; method in brief: as §2
# [30] = system: Nakaseomyces glabratus; test: Antibiofilm activity against Candida glabrata ATCC 15126 by two dimensional checkerboard dilution method in presence of ibuprofen; method in brief: as §2
# [31] = system: Nakaseomyces glabratus; test: Antibiofilm activity against Candida glabrata ATCC 15126 assessed as fractional inhibitory concentration by two dimensional checkerboard dilution method in presence of ibuprofen; method in brief: as §2
# [32] = system: Nakaseomyces glabratus; test: Antibiofilm activity against Candida glabrata 18a10 by two dimensional checkerboard dilution method in presence of ibuprofen; method in brief: as §2
# [33] = system: Nakaseomyces glabratus; test: Antibiofilm activity against Candida glabrata 18a10 assessed as fractional inhibitory concentration by two dimensional checkerboard dilution method in presence of ibuprofen; method in brief: as §2
# [34] = system: Meyerozyma guilliermondii; test: Antibiofilm activity against Candida guilliermondii a410 at 0.1 uM to 100 mM after 48 hrs by XTT reduction assay relative to control; parameters: scale not given: the % may be the effect or the level left
# Method in brief: (§4)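 Biofilms grown on sterilized PVC disks: 1·10^6 cfu/ml Candida cells adhered for 1.5 h at 37 °C with shaking, washed with PBS, then matured 48 h at 37 °C in RPMI 1640 (MOPS, pH 7). Preformed biofilms were washed and exposed to drug, alone or in two-dimensional checkerboard combination, in RPMI 1640 for 24 h at 37 °C on a rocker.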
# [35] = system: Candida albicans; test: Antibiofilm activity against Candida albicans ATCC 90028 at 0.1 uM to 100 mM after 48 hrs by XTT reduction assay relative to control; parameters: scale not given: the % may be the effect or the level left; method in brief: as §4
# [36] = system: Meyerozyma guilliermondii; test: Antibiofilm activity against Candida guilliermondii ATCC 6260 at 0.2 mM after 24 hrs by XTT reduction assay relative to control; parameters: scale not given: the % may be the effect or the level left; method in brief: as §4
structure (smiles),measurement,setting,value
CCCCCOc1ccc(-c2ccc(-c3ccc(C(=O)N[C@@H]4C[C@@H](O)[C@@H](O)NC(=O)[C@@H]5[C@@H](O)[C@@H](C)CN5C(=O)[C@H]([C@@H](C)O)NC(=O)[C@H]([C@H](O)[C@@H](O)c5ccc(O)cc5)NC(=O)[C@@H]5C[C@@H](O)CN5C(=O)[C@H]([C@H](C)O)NC4=O)cc3)cc2)cc1,Activity,[1],45.62%
same,Activity,[2],33.98%
same,Activity,[3],16.09%
same,Activity,[4],25.06%
same,Activity,[5],27.41%
same,Activity,[6],37.42%
same,Activity,[7],47.83%
same,MIC,[8],0.1 µg/mL
same,MIC,[9],0.1 µg/mL
same,MIC,[10],0.1 µg/mL
same,MIC,[11],0.1 µg/mL
same,MIC,[12],0.1 µg/mL
same,MIC,[13],0.1 µg/mL
same,Ratio,[14],0.05
same,Ratio,[15],0.05
same,Ratio,[16],0.05
same,Ratio,[17],0.05
same,Ratio,[18],0.05
same,Ratio,[19],0.05
same,Ratio,[20],0.05
same,MIC,[21],0.2 µg/mL
same,Ratio,[22],0.1
same,MIC,[23],0.2 µg/mL
same,Ratio,[24],0.1
same,MIC,[25],0.2 µg/mL
same,Ratio,[26],0.1
same,MIC,[27],0.4 µg/mL
same,MIC,[28],0.4 µg/mL
same,Ratio,[29],0.2
same,MIC,[30],0.1 µg/mL
same,Ratio,[31],0.05
same,MIC,[32],0.1 µg/mL
same,Ratio,[33],0.05
O=C([O-])Cc1ccccc1Nc1c(Cl)cccc1Cl.[Na+] [DICLOFENAC SODIUM],Activity,[34],58.69%
same,Activity,[35],51.15%
CC(C)Cc1ccc(C(C)C(=O)O)cc1 (stereo unspecified) [IBUPROFEN],Activity,[36],64.43%
